The text below walks through data of ChEMBL document CHEMBL1129686, “(S)-(-)-5-ethynyl-3-(1-methyl-2-pyrrolidinyl)pyridine maleate (SIB-1508Y): a novel anti-parkinsonian agent with selectivity for neuronal nicotinic acetylcholine receptors” (J Med Chem, 1996).

In general, IC50 refers to the midpoint of a concentration-inhibition curve. Low readings indicate greater potency in that assay, high ones weaker potency in that assay. As usually defined, the EC50 is the concentration that produces a half-maximal response.

Several values for one entry are separate records, joined by “and”; a condition that tells them apart may be missing. Identical values can stand only once.

The target in experiment [1] is Muscarinic acetylcholine receptor. Put plainly: Muscarinic acetylcholine receptor binding (rat cortical membranes) was determined by displacement of [3H]quinuclidinyl benzylate [3H]QNB). For orientation: Displacement assays read how much labelled ligand stays bound in the presence of the test substance.
The target of experiment [2] is Neuronal nicotinic acetylcholine receptor. Put plainly: Binding affinity at NAChRs was determined by measuring the displacement of ([3H]Nic) from a preparation of rat cortical membranes. Format: cell membranes, Membrane.
A further experiment is filed under the species Rattus norvegicus. Put plainly: The efficiency of the compound (300 micro M) to stimulate ([3H]DA) release. Format: functional.
In experiment [3] the target is Acetylcholine receptor; alpha1/beta1/delta/gamma (Homo sapiens, UniProt P02708+P07510+P11230+Q07001). Put plainly: (§1) The compound was tested on recombinant human alpha-1-beta-1-gamma-delta cell lines of […] for nicotinic acetylcholine receptor agonist functional potency.
For experiment [4], the target named is T1, Neuronal acetylcholine receptor; alpha4/beta4 (Homo sapiens, UniProt P30926+P43681). Put plainly: The compound was tested on recombinant human alpha4-beta4 cell lines of Human embryonic kidney for nicotinic acetylcholine receptor agonist functional potency. An outline of the steps:
(§2)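 Stably transfected human recombinant NAChR cell lines: HEK293 for α2β4, α3β4, α4β4 and α4β2; human RD cells for fetal α1β1γδ muscle receptor. Agonist-evoked Ca2+ entry read as change in [Ca2+]i with fluo-3. Highest concentration tested 300 μM.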
Target sequence in this assay (P30926 whole entry): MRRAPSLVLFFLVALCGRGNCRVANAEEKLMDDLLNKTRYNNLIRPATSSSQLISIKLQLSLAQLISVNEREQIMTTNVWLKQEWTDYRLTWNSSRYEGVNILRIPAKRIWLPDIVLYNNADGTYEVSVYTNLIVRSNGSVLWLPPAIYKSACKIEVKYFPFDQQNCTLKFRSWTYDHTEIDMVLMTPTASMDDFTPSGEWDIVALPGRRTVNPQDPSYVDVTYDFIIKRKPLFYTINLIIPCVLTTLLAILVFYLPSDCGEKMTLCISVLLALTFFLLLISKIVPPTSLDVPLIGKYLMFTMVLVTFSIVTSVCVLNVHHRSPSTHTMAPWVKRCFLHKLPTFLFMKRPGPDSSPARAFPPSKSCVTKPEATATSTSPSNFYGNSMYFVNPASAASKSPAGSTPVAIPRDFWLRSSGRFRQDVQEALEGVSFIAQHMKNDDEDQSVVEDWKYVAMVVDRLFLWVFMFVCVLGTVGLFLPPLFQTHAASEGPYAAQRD
Target sequence in this assay (P43681 whole entry): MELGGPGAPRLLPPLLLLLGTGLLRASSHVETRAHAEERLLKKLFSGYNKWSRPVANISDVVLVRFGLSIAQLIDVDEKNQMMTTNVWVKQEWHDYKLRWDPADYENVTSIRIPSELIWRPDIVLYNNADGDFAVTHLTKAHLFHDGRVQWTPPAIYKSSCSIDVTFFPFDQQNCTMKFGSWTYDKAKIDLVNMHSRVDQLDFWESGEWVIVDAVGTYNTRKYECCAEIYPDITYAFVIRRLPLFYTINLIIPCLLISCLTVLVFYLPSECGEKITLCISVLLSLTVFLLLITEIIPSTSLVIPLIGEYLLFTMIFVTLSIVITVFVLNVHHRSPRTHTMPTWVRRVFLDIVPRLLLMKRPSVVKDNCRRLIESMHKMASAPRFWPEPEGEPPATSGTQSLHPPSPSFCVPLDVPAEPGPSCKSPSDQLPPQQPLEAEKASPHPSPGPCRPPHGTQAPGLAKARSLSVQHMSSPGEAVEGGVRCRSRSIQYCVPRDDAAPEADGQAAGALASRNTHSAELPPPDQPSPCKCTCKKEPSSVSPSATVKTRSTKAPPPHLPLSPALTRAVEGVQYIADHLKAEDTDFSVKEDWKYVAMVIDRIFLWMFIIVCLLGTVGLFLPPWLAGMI

Experiment [5] deals with T2, Neuronal acetylcholine receptor; alpha3/beta4 (Homo sapiens, UniProt P30926+P32297). Put plainly: The compound was tested on recombinant human alpha3-beta4 cell lines of Human embryonic kidney for nicotinic acetylcholine receptor agonist functional potency. An outline of the steps:
as §2

Experiment [6] concerns the target T3, Nicotinic acetylcholine receptor alpha2/beta4 (Homo sapiens, UniProt P30926+Q15822). Nature of the experiment: The compound was tested on recombinant human alpha2-beta4 cell lines of Human embryonic kidney for nicotinic acetylcholine receptor agonist functional potency. An outline of the steps: as §2
The target of experiment [7] is Neuronal acetylcholine receptor; alpha4/beta2 (Homo sapiens, UniProt P17787+P43681). Nature of the experiment: The compound was tested on recombinant human alpha4-beta2 cell lines of Human embryonic kidney for nicotinic acetylcholine receptor agonist functional potency; IA=inactive. An outline of the steps:
as §2

The target in experiment [8] is T1, Neuronal acetylcholine receptor; alpha4/beta4. Put plainly: The compound was tested on recombinant human alpha4-beta4 cell lines of HUman embryonic kidney for nicotinic acetylcholine receptor agonist functional potency. The procedure, abridged: as §2
Target sequence in this assay (P43681 whole entry, looked up): as the sequence (P43681 whole entry) above
Target sequence in this assay (P30926 whole entry, looked up): as the sequence (P30926 whole entry) above
For experiment [9], the target named is T2, Neuronal acetylcholine receptor; alpha3/beta4. Nature of the experiment: The compound was tested on recombinant human alpha3-beta4 cell lines of HUman embryonic kidney for nicotinic acetylcholine receptor agonist functional potency. An outline of the steps:
as §2

Experiment [10] deals with T3, Nicotinic acetylcholine receptor alpha2/beta4. Nature of the experiment: The compound was tested on recombinant human alpha2-beta4 cell lines of HUman embryonic kidney for nicotinic acetylcholine receptor agonist efficacy.
Experiment [11] concerns the target Muscle-type nicotinic acetylcholine receptor. The description is as §1.

T3 sequence (P02708 whole entry): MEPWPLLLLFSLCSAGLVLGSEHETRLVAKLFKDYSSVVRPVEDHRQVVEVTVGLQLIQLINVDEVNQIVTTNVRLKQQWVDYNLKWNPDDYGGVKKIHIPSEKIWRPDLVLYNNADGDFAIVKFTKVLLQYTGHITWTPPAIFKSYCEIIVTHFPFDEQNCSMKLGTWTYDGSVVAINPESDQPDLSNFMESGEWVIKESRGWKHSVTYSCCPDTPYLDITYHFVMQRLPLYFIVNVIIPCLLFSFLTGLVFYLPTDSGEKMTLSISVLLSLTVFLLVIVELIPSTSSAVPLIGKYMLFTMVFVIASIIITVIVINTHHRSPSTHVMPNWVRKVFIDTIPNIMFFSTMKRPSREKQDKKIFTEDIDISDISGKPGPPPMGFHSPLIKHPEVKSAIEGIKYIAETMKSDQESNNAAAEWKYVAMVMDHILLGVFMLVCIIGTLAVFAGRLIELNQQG
T3 sequence (P30926 whole entry): as the sequence (P30926 whole entry) above
T2 sequence (P30926 whole entry): as above
T2 sequence (P32297 whole entry): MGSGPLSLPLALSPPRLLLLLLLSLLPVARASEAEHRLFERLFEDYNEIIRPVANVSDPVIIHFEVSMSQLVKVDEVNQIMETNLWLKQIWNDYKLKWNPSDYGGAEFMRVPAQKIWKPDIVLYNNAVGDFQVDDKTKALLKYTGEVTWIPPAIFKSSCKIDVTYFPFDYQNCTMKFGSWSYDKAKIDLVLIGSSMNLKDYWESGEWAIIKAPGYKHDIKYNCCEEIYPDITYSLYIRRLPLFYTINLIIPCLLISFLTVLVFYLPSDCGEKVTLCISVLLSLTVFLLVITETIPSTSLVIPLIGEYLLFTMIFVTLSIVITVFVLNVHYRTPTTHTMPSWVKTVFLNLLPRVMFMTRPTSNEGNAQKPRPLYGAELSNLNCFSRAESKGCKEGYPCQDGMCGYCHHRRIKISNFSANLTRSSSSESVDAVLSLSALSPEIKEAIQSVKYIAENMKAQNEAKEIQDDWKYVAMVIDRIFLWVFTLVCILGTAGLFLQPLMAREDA
Acetylcholine receptor; alpha1/beta1/delta/gamma, sequence (P02708 whole entry): as the sequence (P02708 whole entry) above
Acetylcholine receptor; alpha1/beta1/delta/gamma, sequence (P07510 whole entry): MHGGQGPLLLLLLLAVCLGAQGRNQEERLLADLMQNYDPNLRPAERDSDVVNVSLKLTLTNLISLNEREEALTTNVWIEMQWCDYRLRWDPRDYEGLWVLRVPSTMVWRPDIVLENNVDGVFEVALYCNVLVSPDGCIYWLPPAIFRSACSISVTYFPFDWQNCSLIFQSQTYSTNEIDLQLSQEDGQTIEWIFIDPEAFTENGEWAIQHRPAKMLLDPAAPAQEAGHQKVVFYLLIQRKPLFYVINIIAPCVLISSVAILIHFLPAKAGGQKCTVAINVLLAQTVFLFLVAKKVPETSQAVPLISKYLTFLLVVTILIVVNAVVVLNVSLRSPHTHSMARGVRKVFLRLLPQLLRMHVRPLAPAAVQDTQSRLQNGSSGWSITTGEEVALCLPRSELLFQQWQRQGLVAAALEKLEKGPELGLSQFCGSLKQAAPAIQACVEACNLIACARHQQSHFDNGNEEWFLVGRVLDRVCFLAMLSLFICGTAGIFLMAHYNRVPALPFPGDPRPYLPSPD
Acetylcholine receptor; alpha1/beta1/delta/gamma, sequence (P11230 whole entry): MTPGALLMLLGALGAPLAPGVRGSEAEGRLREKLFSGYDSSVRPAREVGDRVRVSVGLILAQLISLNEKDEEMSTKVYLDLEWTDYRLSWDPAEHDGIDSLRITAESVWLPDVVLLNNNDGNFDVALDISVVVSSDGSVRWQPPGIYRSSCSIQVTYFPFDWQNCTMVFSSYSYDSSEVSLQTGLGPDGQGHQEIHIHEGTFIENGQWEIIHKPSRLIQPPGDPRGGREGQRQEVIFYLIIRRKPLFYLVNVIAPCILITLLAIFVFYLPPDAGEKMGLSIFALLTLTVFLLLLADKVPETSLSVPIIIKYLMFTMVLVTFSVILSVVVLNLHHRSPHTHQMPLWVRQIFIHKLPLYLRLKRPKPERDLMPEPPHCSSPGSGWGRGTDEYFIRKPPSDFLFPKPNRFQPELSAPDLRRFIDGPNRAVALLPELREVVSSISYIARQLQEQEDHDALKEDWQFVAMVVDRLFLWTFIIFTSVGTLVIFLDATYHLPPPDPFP
Acetylcholine receptor; alpha1/beta1/delta/gamma, sequence (Q07001 whole entry): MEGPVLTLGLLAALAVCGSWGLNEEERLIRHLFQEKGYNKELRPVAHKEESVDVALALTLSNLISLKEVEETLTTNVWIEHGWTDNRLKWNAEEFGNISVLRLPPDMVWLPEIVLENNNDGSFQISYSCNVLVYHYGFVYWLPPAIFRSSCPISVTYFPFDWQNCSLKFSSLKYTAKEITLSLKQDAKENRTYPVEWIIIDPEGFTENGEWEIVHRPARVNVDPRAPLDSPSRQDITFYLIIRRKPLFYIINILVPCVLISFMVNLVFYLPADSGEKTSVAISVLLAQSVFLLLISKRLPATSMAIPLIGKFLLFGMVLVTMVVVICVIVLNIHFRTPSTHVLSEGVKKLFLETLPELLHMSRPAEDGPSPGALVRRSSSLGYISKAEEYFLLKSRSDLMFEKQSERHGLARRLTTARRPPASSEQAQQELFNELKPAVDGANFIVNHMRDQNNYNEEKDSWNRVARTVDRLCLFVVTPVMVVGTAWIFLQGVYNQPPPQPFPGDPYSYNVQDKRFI
Neuronal acetylcholine receptor; alpha4/beta2, sequence (P17787 whole entry): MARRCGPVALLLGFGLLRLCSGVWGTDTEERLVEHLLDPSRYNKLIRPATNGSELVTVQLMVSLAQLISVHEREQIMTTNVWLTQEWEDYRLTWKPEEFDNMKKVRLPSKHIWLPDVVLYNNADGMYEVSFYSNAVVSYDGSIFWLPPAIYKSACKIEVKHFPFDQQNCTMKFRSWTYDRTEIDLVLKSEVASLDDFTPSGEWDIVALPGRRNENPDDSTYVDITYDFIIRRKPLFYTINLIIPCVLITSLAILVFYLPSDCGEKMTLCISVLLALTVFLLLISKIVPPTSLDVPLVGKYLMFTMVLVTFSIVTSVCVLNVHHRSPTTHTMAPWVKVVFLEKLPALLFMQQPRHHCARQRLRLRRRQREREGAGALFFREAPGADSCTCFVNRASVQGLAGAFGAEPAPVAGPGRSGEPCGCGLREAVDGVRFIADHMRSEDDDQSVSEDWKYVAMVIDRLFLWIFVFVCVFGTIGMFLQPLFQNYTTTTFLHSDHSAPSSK
Neuronal acetylcholine receptor; alpha4/beta2, sequence (P43681 whole entry): as the sequence (P43681 whole entry) above

Take `CCc1cncc(C2CCCN2C)c1` (stereo not given): the IC50 in [1] came out at 5.8 µM; in experiment [2], 0.011 µM. Also, the Release in the experiment listed under Rattus norvegicus was 27.5%.

As for `C#Cc1cncc(C2CCCN2C)c1` (stereo not given), the IC50 in [1] came to 10.1 µM; in [2] it was 0.0046 µM. Moreover, the EC50 was 52 µM and 53 µM in experiment [3]; 25 µM and 23 µM in experiment [4]; 41 µM and 34 µM in experiment [5]; 15 µM and 39 µM in [6]. The compound further registered a Release in the experiment listed under Rattus norvegicus of 143%.

`C#Cc1cncc([C@H]2CCCN2C)c1`: the IC50 was found to be 4.5 µM in experiment [1] and 0.075 µM in [2]. Further, the EC50 entry was “Not Active” in [7]; 31 µM and 8 µM in experiment [8]; 68 µM in [9]; 68 µM in [5]; 29 µM in experiment [6]. For the same compound, in the experiment listed under Rattus norvegicus, the Release is 55%. Moreover, the Efficacy in experiment [10] was found to be 9%.

Consider `CN1CCCC1c1cncc(Br)c1` (stereo not given), for which the figures for the IC50 in [1] and in [2] were 1.6 µM and 0.019 µM, respectively. Also, the Release in the experiment filed under Rattus norvegicus came to 69%.

On to `C#Cc1cncc([C@@H]2CCCN2C)c1` [ALTINICLINE], for which the values for the IC50 in [1] and in [2] were 8.9 µM and 0.003 µM, respectively. Further, the EC50 in experiment [4] is 9 µM and 26 µM; in [5], 23 µM and 52 µM; in experiment [6], 5 µM and 49 µM. The compound further showed a Release in the experiment filed under Rattus norvegicus of 163%.

For `CN1CCC[C@H]1c1cccnc1` [NICOTINE], the EC50 in experiment [11] was 65 µM; in experiment [6] it was 10 µM.
